Molecules are shown by their SMILES.

Type in all cases: functional, cell-based
Experiment [1] concerns iNKT. The experiment is described as follows: Immunostimulatory activity in iNKT hybridoma 1.2 cells expressing TCR Vbeta8.2 assessed as IL2 level by ELISA. Summed up: (§1)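 Glycolipid pulsed at indicated amounts onto 1 × 10^5 A20 B lymphoma cells transfected to overexpress mouse CD1d, overnight. APCs washed, then cocultured with 2 × 10^5 Vα14 iNKT hybridoma cells (2H4 Vβ7, 1.2 Vβ8.2, 1.4 Vβ10) overnight. Supernatant IL-2 measured by ELISA as TCR-recognition readout. Dose-response curves, representative of three similar experiments.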

Experiment [2] concerns iNKT. The experiment is described as follows: Immunostimulatory activity in iNKT hybridoma 2H4 cells expressing TCR Vbeta7 assessed as IL2 level by ELISA. Summed up: as §1
Experiment [3] concerns iNKT. As to the kind of experiment: Immunostimulatory activity in iNKT hybridoma 1.4 cells expressing TCR Vbeta10 assessed as IL2 level by ELISA. Summed up: as §1

For `CCCCCCCCCCCCCCCCCCCCCCCCCC(=O)N[C@@H](CO[C@H]1O[C@H](CO)C[C@H](O)[C@H]1O)[C@H](O)CCCCCCCCCCCCCCC`, the Activity result in experiment [1] and in experiment [2] was “Dose-dependent effect” in each case.
As for `CCCCCCCCCCCCCCCCCCCCCCCCCC(=O)N[C@@H](CO[C@H]1O[C@H](CO)[C@H](O)[C@H](O)[C@H]1O)[C@H](O)[C@H](O)CCCCCCCCCCCCCC`, the Activity result in experiment [1], in experiment [2] and in experiment [3] was “Dose-dependent effect” throughout.
For `CCCCCCCCCCCCCCCCCCCCCCCCCC(=O)N[C@@H](CO[C@H]1O[C@H](CO)[C@H](O)C[C@H]1O)[C@H](O)CCCCCCCCCCCCCCC`, the Activity result in experiment [1] and in experiment [2] was “Dose-dependent effect” in each case.
For the compound `CCCCCCCCCCCCCCCCCCCCCCCCCC(=O)N[C@@H](CO[C@H]1O[C@H](CO)[C@H](F)[C@H](O)[C@H]1O)[C@H](O)CCCCCCCCCCCCCCC`, the Activity result in experiment [1], in experiment [2] and in experiment [3] was “Dose-dependent effect” each time.
Regarding `CCCCCCCCCCCCCCCCCCCCCCCCCC(=O)N[C@@H](CO[C@H]1O[C@H](CO)[C@H](O)[C@H](F)[C@H]1O)[C@H](O)CCCCCCCCCCCCCCC`, the Activity result in experiment [1] and in experiment [2] was “Dose-dependent effect” throughout.
As for `CCCCCCCCCCCCCCCCCCCCCCCCCC(=O)N[C@@H](CO[C@H]1O[C@H](CO)[C@H](O)[C@H](O)[C@H]1O)[C@H](O)CCCCCCCCCCCCCCC`, the Activity result in experiment [1], in experiment [2] and in experiment [3] was “Dose-dependent effect” in each case.
